Data on 12 compounds can be found in ChEMBL document CHEMBL1123814, “Synthesis and beta-lactamase inhibitory properties of 2 beta-[(1,2,3-triazol-1-yl)methyl]-2 alpha-methylpenam-3 alpha-carboxylic acid 1,1-dioxide and related triazolyl derivatives” (J Med Chem, 1987).

Values after ≈ are worked out from the molar mass of the structure shown.

What is called MIC50 is an inhibitory concentration at the 50% level, which refers to growth in some studies and to a panel of isolates in others. Broadly, the MIC is the smallest concentration in the dilution series that meets the test's criterion for growth inhibition. Broadly, the IC50 is the concentration that gives 50% inhibition.

In assay [1] the test system is Escherichia coli. In words: Minimum inhibitory concentration against 30 strains of Escherichia coli. It is filed as functional.
The test system of assay [2] is Escherichia coli. In words: Growth inhibition against Beta lactamase producing bacteria, Escherichia coli (TH-13) was determined for the compound in the combination with Ampicillin. Type of assay: functional. The essentials: (§1)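 Bacteria (β-lactamase producers) were grown in Mueller Hinton broth and diluted to 10⁷ cfu/mL. They were inoculated into the same medium containing ampicillin plus triazole and incubated at 37 °C for 20 h. The MIC was the lowest concentration leaving the medium free of turbidity.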

Assay [3] deals with Escherichia coli. In words: Growth inhibition against Beta lactamase producing bacteria, Escherichia coli (TH-397) was determined for the compound in the combination with Ampicillin. It is filed as functional. The essentials: as §1
Assay [4] concerns Proteus mirabilis. Kind of assay: Growth inhibition against Beta lactamase producing bacteria, Proteus mirabilis (121K) was determined for the compound in the combination with Ampicillin. It is filed as functional. The essentials:
as §1

The test system of assay [5] is Proteus vulgaris. In words: Growth inhibition against Beta lactamase producing bacteria, Proteus vulgaris (IID OX-19)was determined for the compound in the combination with Ampicillin. Type of assay: functional. A digest of the protocol:
as §1

The test system of assay [6] is Serratia marcescens. Kind of assay: Growth inhibition against Beta lactamase producing bacteria, Serratia marcescens was determined for the compound in the combination with Ampicillin. Type of assay: functional. A digest of the protocol:
as §1

In assay [7] the test system is Staphylococcus aureus. In words: Growth inhibition against Beta lactamase producing bacteria, Staphylococcus aureus (ATCC90124) was determined for the compound in the combination with Ampicillin. It is filed as functional. The essentials:
as §1

Assay [8] deals with Staphylococcus aureus. Kind of assay: Growth inhibition against Beta lactamase producing bacteria, Staphylococcus aureus (S-54K) was determined for the compound in the combination with Ampicillin. It is filed as functional. The essentials: as §1
A further assay deals with Beta-lactamase OXA-1 (Escherichia coli, UniProt P13661). Kind of assay: Inhibitory activity against Beta-lactamase type OXA1 (penicillinase) from Escherichia coli OXA1 using ampicillin (40 uM) as a substrate. A digest of the protocol: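 Isolated β-lactamase tested by microiodometric assay, measuring substrate hydrolysis. Ampicillin substrate at 40 μM. Value reported as the 50% inhibitory concentration.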
Chain of Beta-lactamase OXA-1 (P13661 whole entry): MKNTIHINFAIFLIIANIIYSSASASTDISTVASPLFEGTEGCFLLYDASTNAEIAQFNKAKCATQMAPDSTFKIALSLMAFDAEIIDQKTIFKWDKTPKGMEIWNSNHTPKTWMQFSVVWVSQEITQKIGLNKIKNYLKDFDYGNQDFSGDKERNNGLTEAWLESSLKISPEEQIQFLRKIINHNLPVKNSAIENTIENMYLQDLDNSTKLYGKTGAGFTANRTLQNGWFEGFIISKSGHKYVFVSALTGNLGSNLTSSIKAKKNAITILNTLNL

A short description of assay [9]: Inhibitory activity against cephalosporinase from Proteus morganii TH-64 using cephalothin (40 uM) as a substrate; […]. Further details: species or system Morganella morganii. The essentials:
(§2)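 Isolated β-lactamase (cephalosporinase) was inhibited in a microiodometric assay. Substrate concentration was 40 μM, and the 50% inhibitory concentration (M) was determined.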

A short description of assay [10]: Inhibitory activity against cephalosporinase from Proteus vulgaris TH-147 using cephalexin (40 uM) as a substrate. The essentials:
as §2

Assay [11] can be described thus: Inhibitory activity against cephalosporinase from Proteus morganii TH-64 using cephalothin (40 uM) as a substrate. Further details: species or system Morganella morganii. A digest of the protocol: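 Isolated β-lactamases were tested by the microiodometric assay, with each line's substrate at 40 μM.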
Assay [12] deals with Escherichia coli. In words: Minimum inhibitory concentration of Ampicillin required for growth inhibition of Beta lactamase producing bacteria Clinically isolated Escherichia coli (TH-13). It is filed as functional. The essentials:
(§3)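 The inoculum was 10⁷ cfu/mL, incubated at 37 °C for 20 h. The MIC was the lowest concentration that left the medium free of turbidity.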

Assay [13] concerns Escherichia coli. In words: Minimum inhibitory concentration of Ampicillin required for growth inhibition of Beta lactamase producing bacteria Clinically isolated Escherichia coli (TH-397). Type of assay: functional. The essentials:
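Broth microdilution in Mueller Hinton broth. Ampicillin was tested with the triazole fixed at 10 µg/mL against a β-lactamase-producing clinical isolate, with an inoculum of 10⁷ cfu/mL. Plates were incubated at 37 °C for 20 h. The MIC was the lowest concentration that left the medium free of turbidity.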

Assay [14] has as its system Proteus mirabilis. Kind of assay: Minimum inhibitory concentration of Ampicillin required for growth inhibition of Beta lactamase producing bacteria Proteus mirabilis (121K). Type of assay: functional. A digest of the protocol:
(§4)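 Micro broth dilution MIC of ampicillin tested on its own. β-Lactamase-producing bacteria were grown in Mueller Hinton broth and inoculated at 10⁷ cfu/mL into medium containing ampicillin.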

The subject of assay [15] is Proteus vulgaris. In words: Minimum inhibitory concentration of Ampicillin required for growth inhibition of Beta lactamase producing bacteria Proteus vulgaris (IID OX-19). It is filed as functional. The essentials:
as §4

The subject of assay [16] is Serratia marcescens. In words: Minimum inhibitory concentration of Ampicillin required for growth inhibition of Beta lactamase producing bacteria Serratia marcescens. It is filed as functional. The essentials:
as §4

The test system of assay [17] is Staphylococcus aureus. Kind of assay: Minimum inhibitory concentration of Ampicillin required for growth inhibition of Beta lactamase producing bacteria Staphylococcus aureus (S-54K). Type of assay: functional. The essentials:
as §3

Assay [18] relates to Staphylococcus aureus. In words: Minimum inhibitory concentration of Ampicillin required for growth inhibition of Beta lactamase producing bacteria Staphylococcus aureus (ATCC90124). It is filed as functional. The essentials: as §3

In the assay on Escherichia coli [1], `CC1(C)S[C@@H]2[C@H](/N=C/N3CCCCCC3)C(=O)N2[C@H]1C(=O)O.CC1(C)[C@H](C(=O)O)N2C(=O)C[C@H]2S1(=O)=O` registered an MIC50 of 0.1 µg/mL and an MIC70 of 0.39 µg/mL.
Consider `CC1(C)S[C@@H]2[C@H](NC(=O)C(N)c3ccccc3)C(=O)N2[C@H]1C(=O)O.C[C@]1(Cn2cc([Si](C)(C)C)nn2)[C@H](C(=O)[O-])C2C(=O)CC2S1(=O)=O.[Na+]` (stereo not given in full), for which the MIC came out at 100 µg/mL in the assay on Escherichia coli [2]; 50 µg/mL with Escherichia coli [3]; 25 µg/mL with Proteus mirabilis [4]; 1.56 µg/mL with Proteus vulgaris [5]; 100 µg/mL with Serratia marcescens [6]; 0.39 µg/mL in the assay on Staphylococcus aureus [7]. In the assay on Staphylococcus aureus [8], the minimum inhibitory concentration (MIC) stood at 0.78 µg/mL.
In the assay with Escherichia coli [1], `CCN1CCN(C(=O)N[C@@H](C(=O)N[C@@H]2C(=O)N3[C@@H]2SC(C)(C)[C@@H]3C(=O)O)c2ccccc2)C(=O)C1=O` [PIPERACILLIN] showed an MIC50 of 50 µg/mL (≈ 96.6 µM) and an MIC70 of 200 µg/mL (≈ 386 µM).
As for `O=C(O)[C@H]1/C(=C/CO)O[C@@H]2CC(=O)N21` [CLAVULANIC ACID], the concentration for half-maximal inhibition (IC50) was 3200 nM on Beta-lactamase OXA-1, “Not Active” in assay [9] and 160 nM in assay [10].
On to `CC1(C)[C@H](C(=O)O)N2C(=O)C[C@H]2S1(=O)=O.CCN1CCN(C(=O)N[C@@H](C(=O)N[C@@H]2C(=O)N3[C@@H]2SC(C)(C)[C@@H]3C(=O)O)c2ccccc2)C(=O)C1=O`, for which, in the assay with Escherichia coli [1], the MIC50 amounted to 12.5 µg/mL and the MIC70 worked out at 25 µg/mL.
For `CC1(C)S[C@@H]2[C@H](NC(=O)C(N)c3ccccc3)C(=O)N2[C@H]1C(=O)O.COC(=O)c1cnnn1C[C@@]1(C)[C@H](C(=O)[O-])C2C(=O)CC2S1(=O)=O.[Na+]` (stereo not given in full), the MIC with Escherichia coli [2] was 6.25 µg/mL; in the assay with Escherichia coli [3] it was 6.25 µg/mL; in the assay with Proteus mirabilis [4] it was 0.78 µg/mL; in the assay with Proteus vulgaris [5] it was 0.39 µg/mL; in the assay on Serratia marcescens [6] it was 25 µg/mL; in the assay with Staphylococcus aureus [7], 0.2 µg/mL. In the assay with Staphylococcus aureus [8], the minimum inhibitory concentration (MIC) was determined as 0.2 µg/mL.
Regarding `CC1(C)S[C@@H]2[C@H](NC(=O)C(N)c3ccccc3)C(=O)N2[C@H]1C(=O)O.COC(=O)c1cn(C[C@@]2(C)[C@H](C(=O)[O-])C3C(=O)CC3S2(=O)=O)nn1.[Na+]` (stereo not given in full), the MIC turned out to be 3.13 µg/mL with Escherichia coli [2]; 3.13 µg/mL in the assay with Escherichia coli [3]; 0.78 µg/mL in the assay on Proteus mirabilis [4]; 0.39 µg/mL with Proteus vulgaris [5]; 12.5 µg/mL in the assay on Serratia marcescens [6]; 0.2 µg/mL with Staphylococcus aureus [7]. The MIC with Staphylococcus aureus [8] came out at 0.2 µg/mL.
As for `CC1=C(C(=O)O)N2C(=O)[C@@H](NC(=O)[C@H](N)c3ccccc3)[C@H]2SC1` [CEPHALEXIN ANHYDROUS], in the assay on Escherichia coli [1], the MIC50 turned out to be 25 µg/mL (≈ 72 µM) and the MIC70 stood at 100 µg/mL (≈ 288 µM).
As to `CC1(C)S[C@@H]2[C@H](NC(=O)[C@H](N)c3ccccc3)C(=O)N2[C@H]1C(=O)O.CC1(C)[C@H](C(=O)O)N2C(=O)C[C@H]2S1(=O)=O`, in the assay with Escherichia coli [1], the MIC50 amounted to 12.5 µg/mL. This compound had an MIC70 against Escherichia coli [1] of 100 µg/mL. Moreover, the MIC amounted to 6.25 µg/mL with Escherichia coli [2]; 0.78 µg/mL in the assay with Escherichia coli [3]; 6.25 µg/mL in the assay on Proteus mirabilis [4]; 1.56 µg/mL in the assay with Proteus vulgaris [5]; 3.13 µg/mL in the assay with Serratia marcescens [6]; 0.2 µg/mL in the assay with Staphylococcus aureus [7]. In the assay with Staphylococcus aureus [8], the minimum inhibitory concentration (MIC) came out at 0.2 µg/mL.
`CC1(C)[C@H](C(=O)O)N2C(=O)C[C@H]2S1(=O)=O` [SULBACTAM]: the figures for the half-inhibitory concentration (IC50) (at Beta-lactamase OXA-1; in [11]; in [10]) were 22000 nM, 1000 nM and 800 nM, respectively.
In the assay on Escherichia coli [1], `CC1(C)S[C@@H]2[C@H](/N=C/N3CCCCCC3)C(=O)N2[C@H]1C(=O)O` [AMDINOCILLIN] showed an MIC50 of 3.13 µg/mL (≈ 9.62 µM) and an MIC70 of 12.5 µg/mL (≈ 38.4 µM).
Consider `CC1(C)S[C@@H]2[C@H](NC(=O)[C@H](N)c3ccccc3)C(=O)N2[C@H]1C(=O)O` [AMPICILLIN], for which the MIC in the assay with Escherichia coli [12] was 200 µg/mL (≈ 572 µM); in the assay on Escherichia coli [13] it was 400 µg/mL (≈ 1140 µM); in the assay on Proteus mirabilis [14] it was > 400 µg/mL; in the assay with Proteus vulgaris [15], 200 µg/mL (≈ 572 µM); with Serratia marcescens [16] it was 400 µg/mL (≈ 1140 µM); against Staphylococcus aureus [17] it was 25 µg/mL (≈ 71.5 µM). In the assay with Staphylococcus aureus [18], this compound displayed an MIC of 25 µg/mL (≈ 71.5 µM). This compound showed an MIC50 with Escherichia coli [1] of 400 µg/mL (≈ 1140 µM). The MIC70 in the assay with Escherichia coli [1] is >400 µg/mL.
